Bioassay records: PubChem BioAssay, Sanford-Burnham Center for Chemical Genomics
FLuc act counter: firefly luciferase counter-screen for stimulation assays; ATPlite luciferase biochemical, luminescence, 10 min; 0 = ATP-free wells, 1 = DMSO control; 200,000 tested, under 10 active; P08659; activation factor at 10 µM;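 active = luciferase activation factor, scaled between plate controls, of at least 2 with compound at 10 µM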
Target sequence (P08659 whole entry, looked up): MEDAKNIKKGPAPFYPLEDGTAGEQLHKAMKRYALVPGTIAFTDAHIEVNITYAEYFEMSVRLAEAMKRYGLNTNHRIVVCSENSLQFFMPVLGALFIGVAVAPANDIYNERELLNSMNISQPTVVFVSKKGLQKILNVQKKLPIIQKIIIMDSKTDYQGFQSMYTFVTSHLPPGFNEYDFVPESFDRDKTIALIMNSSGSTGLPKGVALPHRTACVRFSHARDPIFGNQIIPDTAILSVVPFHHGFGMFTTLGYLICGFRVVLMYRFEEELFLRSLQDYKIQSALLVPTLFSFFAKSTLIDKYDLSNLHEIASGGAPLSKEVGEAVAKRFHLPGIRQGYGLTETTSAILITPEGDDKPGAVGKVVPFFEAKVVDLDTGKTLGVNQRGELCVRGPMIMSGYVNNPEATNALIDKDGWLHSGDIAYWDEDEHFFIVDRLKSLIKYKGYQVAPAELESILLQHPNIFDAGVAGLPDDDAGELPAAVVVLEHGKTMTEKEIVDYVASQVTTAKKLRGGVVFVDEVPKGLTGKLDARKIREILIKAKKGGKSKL
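System: Luciferase/luciferin detection reagent, cell-free biochemical luciferase assay | Medium: PBS buffer for ATP | Dosing: Test compounds dosed from 2 mM stocks in 100% DMSO | Timing: 10 min at ambient temperature | Signal: Luminescence measurement of luciferase light output | Evaluation: Luciferase activation, seen as luminescence increase over controls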
FLuc inhib CS: counter-screen for luciferase assay inhibitors: firefly luciferase inhibition; ATPLite firefly luciferase biochemical luminescence, 10 min; inhibition, % at 10 µM; actives 1.5% (n = 200,000); AID 1006;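 active = inhibition above about 50% when tested at 10 µM, limit read from the data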
hiPSC survival: hiPSC single-cell survival enhancement; ATPlite luminescence; 100% = ROCK inhibitor wells, 0% = DMSO; survival enhancement, % at 20 µM; actives 0.044% (n = 360,000); in the data active = survival enhancement above about 18%;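 note: cells exposed to compounds for 16 hours before the ATP read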
beta cell repl: induces beta-cell replication in MIN6 cells; AID 2380; proliferation, % at 10 µM; MIN6 cells proliferation, ATPlite luminescence, 48 h; cells starved in 0.2% serum; 100% = growth in 10% serum; actives 0.29% (n = 330,000);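 active = compounds whose signal lies at least 3.5 SD above the mean of all wells on their plate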;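 note: 0% = DMSO-treated cells in low-serum medium and 100% = 10% serum control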
PPC-1+TRAIL kill: kills PPC-1 cancer cells in the presence of TRAIL | PPC-1 cells + TRAIL, ATPLite viability luminescence | cell killing (% activity), % at 4 µM or 5 µM | actives 0.41% (n = 220,000);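 active = cell killing above 50% in the first pass at 4 µM, then a duplicate retest at 5 µM averaging 50% or more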;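 note: plate controls were cells with TRAIL plus DMSO for no effect and medium-only wells lacking cells for full effect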
C8 TRAIL sens: caspase-8 TRAIL sensitization. inhibition (viability loss, TRAIL sensitization), % at 10 µM. actives 1% (n = 360,000). NB7+C8 cells + TRAIL, ATPlite viability luminescence;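 active = compounds causing at least 50% loss of cell viability in the single-dose screen, relative to plate controls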
Starred values were filed as active, the others as inactive; x = no result given. Most compounds without a hit are left out; they make up all but 1.8% or so of the library.

SMILES	FLuc act counter	FLuc inhib CS	hiPSC survival	beta cell repl	PPC-1+TRAIL kill	C8 TRAIL sens
COc1ccc(CN(C)C(=O)C(Cc2ccccc2)NC(=O)c2ccccc2)cc1F (centres undefined)	x	x	3	0	x	18
COc1ccc(-c2coc3cc(O)ccc3c2=O)cc1O	0.5	54*	-1	-1	23	16
CCCc1ccc2oc(C(=O)N3CCNC(=O)C3CC(=O)OC)c(C)c2c1 (centres undefined)	x	x	3	3	x	8
Cn1/c(=N/N=C/c2ccccn2)sc2ccccc21	0.4	59*	-1	-1	22	21
O=C(O)/C=C\C(=O)NNC(=O)c1cc(-c2ccccc2)n[nH]1	x	x	0	-1	-9	7
CC(=O)Nc1ccc2nc(-c3ccncc3)[nH]c2c1	0.9	6	-3	1	21	13
CCOC(=O)c1c2c(n(-c3ccc(OC)cc3)c1C)C(=O)C(=O)c1ccccc1-2	x	x	-2	x	x	95*
COCCNc1nnc(SCC(=O)NC2CCCCC2)s1	x	x	0	x	x	3
C=CCn1c(C)cc(C(=O)CSc2nc3ccccc3[nH]2)c1C	0.5	55*	1	-5	29	46
COc1cc2sc3ccc(-c4ccc(CN5CCOCC5)cc4)cc3c(=O)c2cc1OC	x	x	-2	-6	x	53*
Nc1ccc(N=Nc2ccccc2O)c(N)c1	x	x	0	-2	x	16
O=C(NC1CCCCCCC1)c1cc(F)c(F)cc1Cl	1	3	-1	-4	21	5
O=C(CCl)N(c1ccccc1)c1ccccc1	1	-4	-1	x	-6	94*
CCC(C(=O)Nc1ccc2[nH]ncc2c1)c1ccccc1 (centres undefined)	x	x	62*	2	x	1
COC(=O)CC(NC(=O)c1ccc(C)cc1)c1ccccc1 (centres undefined)	0.3	65*	0	-4	9	3
Cc1ccc(OCC(=O)N2CCc3ccccc32)cc1	0.2	78*	-4	-4	45	43
O=C(c1ccccc1)c1cc(-c2ccccc2)on1	0.2	81*	-4	-3	14	19
Cc1ccc(Nc2nc(N)nc(CN3CCCCCC3)n2)c(C)c1	1.1	-8	3	-3	5	-1
Cc1cc(C(=O)COC(=O)c2cccc(NS(C)(=O)=O)c2)c(C)n1CC1CCCO1 (centres undefined)	x	x	0	-6	x	59*
N#C/C(=N\Nc1ccccc1)C(=N)N1CCCCC1	0.4	61*	-5	-2	20	29
Cc1ccc2nc(Nc3nc(-c4ccccc4)cc(=O)[nH]3)nc(C)c2c1	1	-5	-1	-4	5	12
C#CCN(C[C@@H]1[C@@H](OC(=O)NCC2CCCCC2)[C@@H](OC(=O)NCC2CCCCC2)Cn2c(=O)ccc(=O)n21)S(=O)(=O)c1ccc(C)cc1	x	x	-2	x	x	93*
CCOC(=O)C1=C(COC(=O)C(CC)c2ccccc2)NC(=O)NC1C (centres undefined)	x	x	0	0	x	7
O=c1c2ccccc2nc2ccc(NCc3cccs3)nn12	0.4	59*	-1	-4	x	13
COCCn1c(C)cc(C(=O)COC(=O)Cc2n[nH]c(=O)c3ccccc23)c1C	x	x	0	-4	x	4
SMILES	FLuc act counter	FLuc inhib CS	hiPSC survival	beta cell repl	PPC-1+TRAIL kill	C8 TRAIL sens
CC(OC(=O)c1ccc2c(=O)n3c(nc2c1)CCC3)C(=O)Nc1ccc(C(N)=O)cc1 (centres undefined)	x	x	26*	-2	x	-19
CC(C)(C)OC(=O)N1CCC(Cc2cc(-c3cccnc3)no2)(C(=O)O)CC1	x	x	0	-2	x	12
Cc1ccc(/C=C(\C#N)C(=O)Nc2ccccn2)o1	0.3	68*	2	-2	5	30
COC(=O)c1cc(=O)n(-c2ccccc2)c(=Nc2ccccc2)s1	1.1	-13	0	-7	4	5
CCN(CC)S(=O)(=O)c1ccc(C)c(NC(=O)COC(=O)CNC(=O)c2ccc(C(C)(C)C)cc2)c1	0.2	81*	-1	-1	18	-4
Cc1ccnc(NC(=O)c2cc3ccccc3oc2=O)c1	0.5	54*	-1	-1	28	11
Cc1ccc(N2Cc3ccccc3C2=S)cc1	0.2	76*	0	-4	39	35
O=C(NCc1ccccn1)c1ccc(OC2CCN(Cc3ccc(Cl)s3)CC2)cc1	x	x	0	-1	x	-2
CCCCn1c(N)c(N(CCOC)C(=O)CCCn2c(=O)oc3ccccc32)c(=O)[nH]c1=O	x	x	0	x	x	-8
Cc1nc2sc(-c3ccccc3)cc2c(=O)n1-n1cccc1	0.8	17	-1	0	9	16
Cc1ccc(C)n1-c1ccc(NC(=O)c2ccccc2)cc1	0.7	32	-3	-2	-2	28
Nc1nc(N)c2nc(-c3ccccc3)c(N)nc2n1	1	-1	0	-6	22	79*
Nc1ccccc1C(=O)NN=Cc1cccnc1	x	x	-2	x	x	60*
COc1ccc2nc(N)sc2c1	0.8	16	0	-3	22	-5
O=C(O)c1ccccc1-c1cn2cc(Cl)ccc2n1	0.4	62*	-2	-2	27	22
O=C(Nc1ccccc1C(=O)N/N=C/c1ccco1)c1ccc(F)cc1	0.2	80*	-1	-1	21	18
COc1cccc(-c2[nH]nc3c2C(c2ccoc2)C(C#N)=C(N)O3)c1 (centres undefined)	1	-1	4	1	-12	-12
CNCCCOc1cccc(Oc2ccccc2)c1	1.1	-9	3	-5	17	1
COc1cc2c(cc1OC)C(C)N(S(=O)(=O)c1cn(C)c(C)n1)CC2 (centres undefined)	x	x	0	-1	5	-15
Cc1cccc(C)c1NC(=O)CN1CCN(C(=O)CNC(=O)c2ccc(N3CCCC3=O)cc2)CC1	x	x	1	9	x	-8
CS(=O)(=O)c1ccc2nc(NC(=O)CN3C(=O)C4CC=CCC4C3=O)sc2c1 (centres undefined)	1	-4	0	-3	8	3
S=C1c2ccccc2CN1c1ccccc1	0.9	8	1	0	13	-12
CCOC(=O)COn1c(=O)c(-c2cc3ccccc3o2)[n+]([O-])c2ccccc21	0.5	52*	-1	-4	29	39
CCCOc1ccc(-c2csc3nc[nH]c(=O)c23)cc1	x	x	0	-1	x	19
CC(OC(=O)c1ccc2c(=O)n3c(nc2c1)CCC3)C(N)=O (centres undefined)	1	-3	-1	-2	19	0
COc1cc2c(cc1OC)C(COc1ccc(C(C)C)cc1)NCC2 (centres undefined)	x	x	0	-1	x	-1
COC(=O)c1ccc(Nc2c([N+](=O)[O-])c(=O)oc3ccccc23)cc1	x	x	1	-4	14	-1
CCn1ccc(C(=O)NC2CCCC2)n1	x	x	0	3	x	-22
